≈ marks a conversion by molar mass, not a printed value.
system: not listed separately; assay: Partition coefficient at pH 7.4 by shake-flask method; format: physicochemical; conditions: octanol/water
In short: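 Octanol-water partition coefficient by shake-flask at pH 7.4, reported with SEM.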

First: O=C(NCC(O)CO)c1cc(N(CCCl)CCCl)c([N+](=O)[O-])cc1[N+](=O)[O-] (stereo unspecified)
Second: CS(=O)(=O)OCCN(CCOS(C)(=O)=O)c1cc(C(N)=O)c([N+](=O)[O-])cc1[N+](=O)[O-]
The logD of the first is higher: 0.93 for the first, -0.7 for the second.

system: V79; assay: Antiproliferative activity against chinese hamster wild-type V79 NTR-ve cells after 18 hrs; format: functional, cell-based; conditions: Cricetulus griseus, V79, 18 h

Compared with `O=C(NCC(O)CO)c1cc(N(CCCl)CCCl)c([N+](=O)[O-])cc1[N+](=O)[O-]` (stereo unspecified), `CS(=O)(=O)OCCN(CCOS(C)(=O)=O)c1cc(C(N)=O)c([N+](=O)[O-])cc1[N+](=O)[O-]` is 2.2-fold lower in IC50: 1160 µM for the first, 536 µM for the second.

system: V79; assay: Antiproliferative activity against chinese hamster V79 NTRpuro cells after 18 hrs; format: functional, cell-based; conditions: Cricetulus griseus, V79, 18 h

Going from `O=C(NCC(O)CO)c1cc(N(CCCl)CCCl)c([N+](=O)[O-])cc1[N+](=O)[O-]` (stereo unspecified) to `CS(=O)(=O)OCCN(CCOS(C)(=O)=O)c1cc(C(N)=O)c([N+](=O)[O-])cc1[N+](=O)[O-]`, the IC50 falls from 10 µM to 0.49 µM (20-fold). The second is the more potent here.

system: V79; assay: Selectivity ratio of IC50 for V79 NTR-ve cells to IC50 for V79 NTRpuro cells; format: functional, Cricetulus griseus; conditions: not given

Compared with `O=C(NCC(O)CO)c1cc(N(CCCl)CCCl)c([N+](=O)[O-])cc1[N+](=O)[O-]` (stereo unspecified), `CS(=O)(=O)OCCN(CCOS(C)(=O)=O)c1cc(C(N)=O)c([N+](=O)[O-])cc1[N+](=O)[O-]` is higher in “Ratio IC50” value: 135 for the first, 1200 for the second.

system: EMT6; assay: Antiproliferative activity against mouse wild type EMT6 NTR-ve cells after 18 hrs; format: functional, cell-based; conditions: EMT6, 18 h

First: O=C(NCC(O)CO)c1cc(N(CCCl)CCCl)c([N+](=O)[O-])cc1[N+](=O)[O-] (stereo unspecified)
Second: CS(=O)(=O)OCCN(CCOS(C)(=O)=O)c1cc(C(N)=O)c([N+](=O)[O-])cc1[N+](=O)[O-]
The IC50 of the first is 4.4-fold higher: 839 µM for the first, 189 µM for the second.

system: EMT6; assay: Antiproliferative activity against mouse EMT6 NTRpuro cells after 18 hrs; format: functional, cell-based; conditions: EMT6, 18 h

Compared with `O=C(NCC(O)CO)c1cc(N(CCCl)CCCl)c([N+](=O)[O-])cc1[N+](=O)[O-]` (stereo unspecified), `CS(=O)(=O)OCCN(CCOS(C)(=O)=O)c1cc(C(N)=O)c([N+](=O)[O-])cc1[N+](=O)[O-]` is 3.6-fold lower in IC50: 1.14 µM for the first, 0.32 µM for the second. The second is the more potent here.

system: EMT6; assay: Selectivity ratio of IC50 for EMT6 NTR-ve cells to IC50 forEMT6 NTRpuro cells; format: functional, Mus musculus; conditions: not given

First: O=C(NCC(O)CO)c1cc(N(CCCl)CCCl)c([N+](=O)[O-])cc1[N+](=O)[O-] (stereo unspecified)
Second: CS(=O)(=O)OCCN(CCOS(C)(=O)=O)c1cc(C(N)=O)c([N+](=O)[O-])cc1[N+](=O)[O-]
The “Ratio IC50” value of the first is higher: 803 for the first, 755 for the second.

system: WiDr; assay: Antiproliferative activity against human wild type WiDr NTR-ve cells after 18 hrs; format: functional, cell-based; conditions: not given

Compared with `O=C(NCC(O)CO)c1cc(N(CCCl)CCCl)c([N+](=O)[O-])cc1[N+](=O)[O-]` (stereo unspecified), `CS(=O)(=O)OCCN(CCOS(C)(=O)=O)c1cc(C(N)=O)c([N+](=O)[O-])cc1[N+](=O)[O-]` is 41-fold lower in IC50: 984 µM for the first, 24 µM for the second.

system: WiDr; assay: Antiproliferative activity against human WiDr NTRneo cells after 18 hrs; format: functional, cell-based; conditions: not given

Going from `O=C(NCC(O)CO)c1cc(N(CCCl)CCCl)c([N+](=O)[O-])cc1[N+](=O)[O-]` (stereo unspecified) to `CS(=O)(=O)OCCN(CCOS(C)(=O)=O)c1cc(C(N)=O)c([N+](=O)[O-])cc1[N+](=O)[O-]`, the IC50 falls from 14 µM to 0.67 µM (21-fold).

system: WiDr; assay: Selectivity ratio of IC50 for WiDr NTR-ve cells to IC50 for WiDr NTRneo cells; format: functional, Homo sapiens; conditions: not given

First: O=C(NCC(O)CO)c1cc(N(CCCl)CCCl)c([N+](=O)[O-])cc1[N+](=O)[O-] (stereo unspecified)
Second: CS(=O)(=O)OCCN(CCOS(C)(=O)=O)c1cc(C(N)=O)c([N+](=O)[O-])cc1[N+](=O)[O-]
The “Ratio IC50” value of the first is higher: 79 for the first, 55 for the second.

system: not listed separately; assay: Antiproliferative activity against human wild type Skov3 NTR-ve cells after 18 hrs; format: functional, cell-based; conditions: not given

Compared with `O=C(NCC(O)CO)c1cc(N(CCCl)CCCl)c([N+](=O)[O-])cc1[N+](=O)[O-]` (stereo unspecified), `CS(=O)(=O)OCCN(CCOS(C)(=O)=O)c1cc(C(N)=O)c([N+](=O)[O-])cc1[N+](=O)[O-]` is 7.6-fold lower in IC50: 1710 µM for the first, 226 µM for the second. The second is the more potent here.

system: V79; assay: Clonogenic survival of V79 NTRoua cells after 5 hrs by MCL assay; format: functional, Cricetulus griseus; conditions: not given

Work on `O=C(NCC(O)CO)c1cc(N(CCCl)CCCl)c([N+](=O)[O-])cc1[N+](=O)[O-]` (stereo unspecified) yielded an Activity of 3500 µM.

Work on `CS(=O)(=O)OCCN(CCOS(C)(=O)=O)c1cc(C(N)=O)c([N+](=O)[O-])cc1[N+](=O)[O-]` yielded an Activity of over 300 µM.

system: not listed separately; assay: Antiproliferative activity against human Skov3 NTRneo cells after 18 hrs; format: functional, cell-based; conditions: SK-OV-3, 18 h

Going from `O=C(NCC(O)CO)c1cc(N(CCCl)CCCl)c([N+](=O)[O-])cc1[N+](=O)[O-]` (stereo unspecified) to `CS(=O)(=O)OCCN(CCOS(C)(=O)=O)c1cc(C(N)=O)c([N+](=O)[O-])cc1[N+](=O)[O-]`, the IC50 falls from 5.1 µM to 1.2 µM (4.2-fold).

system: not listed separately; assay: Selectivity ratio of IC50 for Skov3 NTR-ve cells to IC50 for Skov3 NTRneo cells; format: functional, Homo sapiens; conditions: not given

First: O=C(NCC(O)CO)c1cc(N(CCCl)CCCl)c([N+](=O)[O-])cc1[N+](=O)[O-] (stereo unspecified)
Second: CS(=O)(=O)OCCN(CCOS(C)(=O)=O)c1cc(C(N)=O)c([N+](=O)[O-])cc1[N+](=O)[O-]
The “Ratio IC50” value of the first is higher: 327 for the first, 220 for the second.

system: V79; assay: Clonogenic survival of 3% V79 NTRpuro cells in co-cultures with 97% V79 NTRoua after 5 hrs by MCL assay; format: functional, Cricetulus griseus; conditions: not given
In short: (§1)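 Multicellular layer cocultures of 3% V79-NTRpuro activators and 97% V79oua NTR-ve targets (ouabain-resistant), exposed to prodrug for 5 h. MCLs were then trypsin-dissociated and plated in ouabain or puromycin selective media for clonogenic survival. C10 (10% survival) interpolated for activators and targets; AC/TC ratio derived. Mean with SEM or range over independent experiments.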

Compared with `O=C(NCC(O)CO)c1cc(N(CCCl)CCCl)c([N+](=O)[O-])cc1[N+](=O)[O-]` (stereo unspecified), `CS(=O)(=O)OCCN(CCOS(C)(=O)=O)c1cc(C(N)=O)c([N+](=O)[O-])cc1[N+](=O)[O-]` is 7.3-fold lower in Activity: 95 µM for the first, 13 µM for the second.

system: V79; assay: Clonogenic survival of 97% V79 NTRoua cells in co-cultures with 3% V79 NTRpuro cells after 5 hrs by MCL assay; format: functional, Cricetulus griseus; conditions: not given; in short: as §1

Compared with `O=C(NCC(O)CO)c1cc(N(CCCl)CCCl)c([N+](=O)[O-])cc1[N+](=O)[O-]` (stereo unspecified), `CS(=O)(=O)OCCN(CCOS(C)(=O)=O)c1cc(C(N)=O)c([N+](=O)[O-])cc1[N+](=O)[O-]` is 3.4-fold lower in Activity: 510 µM for the first, 152 µM for the second.

system: not listed separately; assay: Toxicity in ip dosed CD1 nude mouse in DMSO; format: organism-based; conditions: in vivo
In short: (§2)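 Maximum tolerated dose (MTD) determined in CD-1 nude mice after a single i.p. injection of prodrug, given in the vehicle named in each line.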

`CS(=O)(=O)OCCN(CCOS(C)(=O)=O)c1cc(C(N)=O)c([N+](=O)[O-])cc1[N+](=O)[O-]` showed an MTD of 2000 µmol/kg.

system: not listed separately; assay: Toxicity in ip dosed CD1 nude mouse in DMA/PEG; format: organism-based; conditions: in vivo; in short: as §2

Work on `O=C(NCC(O)CO)c1cc(N(CCCl)CCCl)c([N+](=O)[O-])cc1[N+](=O)[O-]` (stereo unspecified) yielded an MTD of 560 µmol/kg.

system: EMT6; assay: Antitumor activity against mixed mouse EMT6/EMT6 NTRpuro cells injected in CD1 nude mouse assessed as cell kill at 560 umol/kg, ip in DMA/PEG after 18 hrs; format: functional; conditions: not given

`O=C(NCC(O)CO)c1cc(N(CCCl)CCCl)c([N+](=O)[O-])cc1[N+](=O)[O-]` (stereo unspecified) showed an LCK of 1.49.

system: EMT6; assay: Antitumor activity against mixed mouse EMT6/EMT6 NTRpuro cells injected in CD1 nude mouse assessed as cell kill at 2000 umol/kg, ip in DMSO after 18 hrs; format: functional; conditions: not given

With `CS(=O)(=O)OCCN(CCOS(C)(=O)=O)c1cc(C(N)=O)c([N+](=O)[O-])cc1[N+](=O)[O-]` the LCK was over 2.6.

system: WiDr; assay: Antitumor activity against mixed human 10% WiDr NTRneo/ 90% WiDr tumor cells injected in CD1 nude mouse assessed as growth delay at 2000 umol/kg, ip in DMSO; format: functional; conditions: not given
In short: (§3)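 WiDr tumors grown in CD-1 nude mice from stably NTR-transfected WiDr-NTRneo cells, either alone or mixed 1:9 with NTR-ve WiDr cells. Each mouse received a single i.p. dose. The read-out was median growth delay for tumors to reach an endpoint size of 15 mm mean diameter. Long-term controls were counted as tumors not palpable 100 days after treatment. The aziridine positive control was included in every experiment.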

For `CS(=O)(=O)OCCN(CCOS(C)(=O)=O)c1cc(C(N)=O)c([N+](=O)[O-])cc1[N+](=O)[O-]`, the Activity was 20 days.

system: WiDr; assay: Antitumor activity against human 100% WiDr NTRneo tumor cells injected in CD1 nude mouse assessed as growth delay at 560 umol/kg, ip in DMA/PEG; format: functional; conditions: not given
In short: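 WiDr-NTRneo tumours (100% NTR+ve, or 1:9 NTR+ve:NTR-ve mixtures) in CD-1 nude mice, given a single i.p. dose at MTD. Read-out is median growth delay to 15 mm mean diameter, plus tumours not palpable 100 days after treatment. Aziridine given at 200 µmol/kg as positive control in every experiment.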

In the case of `O=C(NCC(O)CO)c1cc(N(CCCl)CCCl)c([N+](=O)[O-])cc1[N+](=O)[O-]` (stereo unspecified), the Activity is reported as 75 days.

system: not listed separately; assay: Solubility in alpha MEM; format: physicochemical; conditions: not given
In short: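 Solubility (mM) in α-MEM with 5% fetal calf serum at ambient temperature, measured by HPLC.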

Work on `O=C(NCC(O)CO)c1cc(N(CCCl)CCCl)c([N+](=O)[O-])cc1[N+](=O)[O-]` (stereo unspecified) yielded a solubility of 2900 µM (≈ 1230 µg/mL).

system: not listed separately; assay: Stability in alpha MEM at 37 degC after 24 hrs; format: physicochemical; conditions: read-out: Stability
In short: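 Percent parent compound remaining, by HPLC, after holding in α-MEM with 5% fetal calf serum at 37 °C for 24 h.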

`O=C(NCC(O)CO)c1cc(N(CCCl)CCCl)c([N+](=O)[O-])cc1[N+](=O)[O-]` (stereo unspecified) gave a remaining at 24 h of 100%.

system: WiDr; assay: Antitumor activity against human 100% WiDr NTRneo tumor cells injected in CD1 nude mouse assessed as growth delay at 2000 umol/kg, ip in DMSO; format: functional; conditions: not given; in short: as §3

`CS(=O)(=O)OCCN(CCOS(C)(=O)=O)c1cc(C(N)=O)c([N+](=O)[O-])cc1[N+](=O)[O-]` gave an Activity of over 82 days.
